Assay results published in ChEMBL document CHEMBL5143609, “Enigmazole C: A Cytotoxic Macrocyclic Lactone and Its Ring-Opened Derivatives from a New Species of Homophymia Sponge” (2022).

Key:
Type in all cases: functional
Settings in all cases: for CC50: read-out: LC50 (the source's name)
PSN1 = experiment: Cytotoxicity against human PSN1 cells
In short: (§1)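 Cell-growth inhibition was tested in human tumor lines: A-549 lung carcinoma, HT-29 colorectal carcinoma, MDA-MB-231 breast adenocarcinoma and PSN-1 pancreatic adenocarcinoma. GI50 is the concentration giving 50% inhibition of cell growth, calculated by a literature procedure. TGI and LC50 endpoints were also reported.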

MDA-MB-231 = experiment: Cytotoxicity against human MDA-MB-231 cells; in short: as §1
A549 = experiment: Cytotoxicity against human A549 cells; in short: as §1
HT-29 = experiment: Cytotoxicity against human HT-29 cells; in short: as §1

Compound: C=C1CC(C)CC2CC(=O)C=C(C[C@H](O)CC[C@H](C)C(=O)OC(c3coc(/C=C(/C)C(C)OC)n3)C1)O2 (some centres undefined)
- GI50 (PSN1): 8.7 µM
- TGI (PSN1): > 19 µM
- CC50 (PSN1): > 19 µM
- GI50 (MDA-MB-231): > 19 µM
- TGI (MDA-MB-231): > 19 µM
- CC50 (MDA-MB-231): > 19 µM
- GI50 (A549): 9.9 µM
- TGI (A549): > 19 µM
- CC50 (A549): > 19 µM
- GI50 (HT-29): 18 µM
- TGI (HT-29): > 19 µM
- CC50 (HT-29): > 19 µM

Compound: C=C(C[C@@H](C)C[C@@H]1CC(=O)C=C(/C=C/CC[C@H](C)C(=O)O)O1)C[C@H](O)c1coc(/C=C(/C)[C@@H](C)OC)n1
- GI50 (PSN1): 1.1 µM
- TGI (PSN1): > 19 µM
- CC50 (PSN1): > 19 µM
- GI50 (MDA-MB-231): 4.1 µM
- TGI (MDA-MB-231): > 19 µM
- CC50 (MDA-MB-231): > 19 µM
- GI50 (A549): 1.4 µM
- TGI (A549): > 19 µM
- CC50 (A549): > 19 µM
- GI50 (HT-29): 1 µM
- TGI (HT-29): 3.7 µM
- CC50 (HT-29): > 19 µM
